Measured values taken from ChEMBL document CHEMBL4725347, “Discovery of a Monoiodo Aza-BODIPY Near-Infrared Photosensitizer: in vitro and in vivo Evaluation for Photodynamic Therapy” (J Med Chem, 2020).

Columns and labels:
[1] = Emission property of the compound in chloroform assessed as maximum emission wavelength by fluorescence spectrophotometric method; format: physicochemical
Procedure, shortened: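 Fluorescence spectrum recorded in chloroform by fluorescence spectrophotometer at room temperature.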

[2] = Absorption property of the compound in N,N-dimethylformamide assessed as absorption coefficient by UV-visible spectrophotometric method; format: physicochemical
Procedure, shortened: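 Electronic absorption spectra recorded by UV-visible spectrophotometry at room temperature. Solvents were chloroform, isopropanol, acetonitrile, DMF, and PBS buffer containing 1% Cremophor EL/1,2-propanediol (10:3, v:v). Chloroform data were referenced to the non-halogenated parent dye.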

[3] = Dark toxicity in human HeLa cells assessed as reduction in cell viability after 3 hrs by MTT assay; format: cell-based
Procedure, shortened: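 Compound was formulated with Cremophor EL/1,2-propanediol in PBS, filtered, and its concentration confirmed by UV-Vis. HeLa cells in DMEM with 10% FBS at 37 °C, 5% CO2 were seeded at 3×10^3 cells/well and adhered overnight. Cells were exposed to graded concentrations for 3 h without light, incubated 24 h, then MTT 0.5 mg/mL for 4 h; formazan dissolved in DMSO, A490 read.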

[4] = Stability of the compound in PBS containing 1% Cremophor EL/1,2-propanediol (10:3, v:v) system assessed as compound degradation under dark condition; format: physicochemical; settings: buffer
[5] = tested on: HeLa; assay: Induction of apoptosis in human HeLa cells assessed as necrotic cells at 40 nM preincubated for 3 hrs followed by 54 J/cm2 light irradiation and measured after 24 hrs by Annexin-V-FITC/propidium iodide staining based flow cytometry (reference value: 2.8%); format: functional
Procedure, shortened: (§1)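 HeLa cells in six-well plates were exposed to compound for 3 h, irradiated (λ > 590 nm), and incubated 24 h at 37 °C. Cells were then harvested, washed with PBS, and stained with annexin V-FITC/PI for 20 min at room temperature before immediate flow cytometry. Untreated, unirradiated cells served as control.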

[6] = tested on: HeLa; assay: Induction of apoptosis in human HeLa cells assessed as early apoptotic cells at 200 nM preincubated for 3 hrs followed by 54 J/cm2 light irradiation and measured after 24 hrs by Annexin-V-FITC/propidium iodide staining based flow cytometry (reference value: 0.54%); format: functional; procedure, shortened: as §1
[7] = tested on: HeLa; assay: Induction of reactive oxygen species generation in human HeLa cells incubated for 3 hrs prior to H2DCFDA addition for 20 mins followed by 54 J/cm2 light irradiation by confocal scanning microscopic analysis; format: functional, cell-based
Procedure, shortened: (§2)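 HeLa cells were exposed to 0.004, 0.02, 0.10, 0.5 or 2.5 μM for 3 h, washed, and loaded with H2DCFDA 10 μM in PBS for 20 min at 37 °C. After washing, cells in PBS were irradiated with 54 J/cm² (λ > 590 nm) or kept dark. Fluorescence was read by confocal microscopy and by plate reader (ex 485/em 538 nm).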

[8] = tested on: HeLa; assay: Induction of reactive oxygen species generation in human HeLa cells at 0.004 to 2.5 uM incubated for 3 hrs under dark condition by confocal scanning microscopic analysis; format: cell-based; settings: dose 0.004-2.5 µM; procedure, shortened: as §2
[9] = Drug uptake in Balb/c nu/nu mouse xenografted with human HeLa cells at 2 mg/kg, iv measured over 10 hrs by fluorescence imaging analysis; format: ADME, organism-based; settings: in vivo
Procedure, shortened: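 Female Balb/c nu/nu mice bore subcutaneous HeLa tumors (5×10^6 cells, right back) and received 2 mg/kg via tail vein. Living mice were imaged under isoflurane at time points (ex 680/em 720 nm, 1 s exposure). At set times mice were euthanized and heart, liver, spleen, lungs, kidneys and tumor imaged ex vivo; ROI quantified, mean ± SD, n = 3.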

Question: Which results are given for `COc1ccc(C2=[N+]3C(=Nc4c(-c5ccccc5)cc(-c5ccc(OC)cc5)n4[B-]3(F)F)C(c3ccccc3)=C2I)cc1`?
Answer: Activity [1]: 721 nm; Activity [2]: 59300 M⁻¹ cm⁻¹; IC50 at 3 h [3]: > 50 µM; Stabilty [4]: Unstable; Activity [5]: 1.73%; Activity [6]: 81.04%; Activity [7]: Dose-dependent effect; Activity [8]: Non-Toxic; Drug uptake [9]: Not Active
